High-throughput results (PubChem)
CAL PDZ FP-1 – CAL PDZ (human) peptide binding inhibition; Q9HD26; purified CAL PDZ, TMR-peptide fluorescence polarization, 1 h; inhibition, % at 24.9 µM; 0.92% of 300,000 active; AID 602252;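 active means mean inhibition of at least 30% with at least half of replicates also reaching 30%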
ARNT TACC3 PPI – ARNT/TACC3 interaction disruption; inhibition, % at 9.99 µM; AlphaScreen His-ARNT PAS-B/GST-TACC3 binding, luminescence; TACC3 fragment carries E629A point mutation; AID 623870; Q9Y6A5; 0.66% of 390,000 active;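 active means mean inhibition of replicates at least 50% and at least half of replicates each reaching 50%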
Rce1 inhib – blocks yeast Ras-converting enzyme; yeast membranes, quenched prenylated peptide cleavage fluorescence; calls only; 0.27% of 290,000 active; AID 2563;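 active means fall in fluorescence gain of 50% or more versus controls, with final raw signal at or below 3038400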
Target sequence (Q03530 whole entry, looked up): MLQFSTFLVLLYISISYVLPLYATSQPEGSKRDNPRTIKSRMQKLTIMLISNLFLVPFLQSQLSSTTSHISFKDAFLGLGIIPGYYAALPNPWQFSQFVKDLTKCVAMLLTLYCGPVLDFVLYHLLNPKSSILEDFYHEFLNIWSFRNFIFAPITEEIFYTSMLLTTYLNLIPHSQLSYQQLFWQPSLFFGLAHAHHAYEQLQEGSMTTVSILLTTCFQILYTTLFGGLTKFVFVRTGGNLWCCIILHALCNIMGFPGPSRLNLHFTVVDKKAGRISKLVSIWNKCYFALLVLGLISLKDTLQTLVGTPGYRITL
CAL PDZ FP-2 – inhibitors of human CAL PDZ peptide binding. 0.02% of 330,000 active. AID 504414. inhibition, % at 20 µM. purified CAL PDZ, TMR-peptide fluorescence polarization, 1 h. Q9HD26;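 active means highest replicate inhibition of at least 40%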
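Test system: tagged CAL PDZ domain / Buffer or medium: sodium phosphate/NaCl buffer pH 7.4 with TCEP, IgG, Thesit / Reagent: TMR-labelled reporter peptide T*-PRC34 bound in PDZ groove / Compound dosing: single point, 20 µM / Schedule: 1 h incubation at room temperature before polarization reading / Technique: fluorescence polarization (mP) / Benchmarks: unlabelled peptide, DMSO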
AI-2 QS modul – modulators of Vibrio harveyi AI-2 quorum sensing system. Vibrio harveyi JMH597 AI-2 luminescence/OD600 ratio, 9 h; active compounds read low; strain lacks LuxN and CqsS sensors; 0 = neutral-control median. 0.4% of 300,000 active. AID 2094. activity change, % at 7.5 µM; in the data active means activity change below about -75%, passing the limit was not always enough;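 further: luminescence divided by OD600 gain over 9 h not by final OD600 alone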
Each line names hits and unclear results; the compound was inactive in the other large screens. Sampled rows, rich in hits. Any-hit rate of the full collection: about 1.7%.

CCn1c2ccccc2c2cc(/C=N/NC(=O)c3ccncc3)ccc21	none
Cc1ccc(S(=O)(=O)N2CCC(C(=O)N/N=C/c3ccncc3)CC2)cc1	none
O=C(CSc1ccc2nnc(-c3ccccn3)n2n1)NCc1ccco1	ARNT TACC3 PPI 61.3 (no result: CAL PDZ FP-1)
COc1cccc(-c2ccnc3[nH]n(-c4ccccc4)c(=O)c23)c1	CAL PDZ FP-1 67
COc1cccc(/C=N/NC(=O)Cn2nc(C)c([N+](=O)[O-])c2C)c1O	ARNT TACC3 PPI 65
Cc1ccc(NC(=O)CSc2nnc(Cn3c(=O)sc4ccccc43)n2C)cc1Cl	none (no result: CAL PDZ FP-1)
O=C(O)c1ccc(/C=C/c2nc3ccccc3c(=O)[nH]2)cc1	CAL PDZ FP-1 active
COc1cccc(NC(=O)CN2C(=O)NC3(CCc4ccccc43)C2=O)c1 (centres undefined)	CAL PDZ FP-1 73 (no result: Rce1 inhib, AI-2 QS modul)
Cc1ccc(S(=O)(=O)Nc2ccc3c(c2)C(=O)N([C@@H](C)CO)C[C@@H](C)[C@@H](CN(C)S(=O)(=O)c2c(C)noc2C)OCCCC[C@@H](C)O3)cc1	none (no result: CAL PDZ FP-1, Rce1 inhib, CAL PDZ FP-2, AI-2 QS modul)
CCOC(=O)N1CCN(S(=O)(=O)c2ccc(C(=O)Nc3nnc(CC)o3)cc2)CC1	none
CSc1ncccc1C(=O)N1CCCC(C(=O)c2ccc3ccccc3c2)C1 (centres undefined)	none
O=C(NCCN1CCOCC1)c1ccc(CS(=O)(=O)c2c(Cl)cccc2Cl)o1	CAL PDZ FP-1 32.1 (no result: ARNT TACC3 PPI, Rce1 inhib, AI-2 QS modul)
O=C(Nc1nc2ccccc2[nH]1)c1cc2ccccc2o1	CAL PDZ FP-1 45.7
COc1ccc(OCc2nc(N)nc(Nc3ccccc3OC)n2)cc1	none
CCOP(=O)(/C(C#N)=C(/O)c1ccccc1)c1ccccc1 (centres undefined)	CAL PDZ FP-1 123 (no result: Rce1 inhib)
CC1CC(C)C(=NNC(N)=O)C(C(O)CC2CCC(=O)NC2=O)C1 (centres undefined)	CAL PDZ FP-1 50.7 (no result: Rce1 inhib, AI-2 QS modul)
CCOc1ccc(C(C(=O)NCC2CCCO2)N(Cc2ccccc2)C(=O)c2snc(C(N)=O)c2N)cc1 (centres undefined)	CAL PDZ FP-1 88.0
CC(Oc1ccc2c3c(c(=O)oc2c1)CCCC3)C(=O)NC1CC(C)(C)NC(C)(C)C1 (centres undefined)	Rce1 inhib active
COc1cccc(N2CCN(C(=O)c3ccc(CS(=O)c4ccc(C)cc4)o3)CC2)c1 (centres undefined)	none
COc1ccc(NC(=O)C2CCN(S(=O)(=O)c3ccc(N4CCCC4=O)cc3)CC2)c(OC)c1	CAL PDZ FP-1 34.4
CCN1CCN(c2ncnc3sc(C(=O)Nc4ccccc4F)c(C)c23)CC1	none
OC(CNCCC1C=Nc2ccccc21)Cn1c2ccc(Cl)cc2c2cc(Cl)ccc21 (centres undefined)	Rce1 inhib active (no result: CAL PDZ FP-1)
Cn1c(=O)oc2cc(S(=O)(=O)N3CCC(C(=O)NCc4ccccc4Cl)CC3)ccc21	CAL PDZ FP-1 50
O=C(C1CCCN(S(=O)(=O)c2ccc(F)cc2)C1)N1CCCCC1 (centres undefined)	none
CC(=O)c1cccc(NS(=O)(=O)c2ccc(NC(=O)N3CCCCC3)cc2)c1	CAL PDZ FP-1 120.7
CN(CC(=O)NC1CCCC1)S(=O)(=O)c1cccc(Cl)c1	none (no result: Rce1 inhib, AI-2 QS modul)
Cc1ccc(NC(=S)N(CCN2CCOCC2)Cc2cc3cc4c(cc3[nH]c2=O)OCO4)cc1	CAL PDZ FP-1 52
CCc1cc(N2CCOCC2)cc2c1[nH]c1ccccc12	Rce1 inhib active (no result: CAL PDZ FP-1)
C[C@@H]1CN([C@H](C)CO)C(=O)Cc2cc(NC(=O)CCN3CCOCC3)ccc2O[C@@H]1CN(C)C(=O)Nc1ccc(C(F)(F)F)cc1	none (no result: CAL PDZ FP-1, Rce1 inhib, CAL PDZ FP-2, AI-2 QS modul)
CCN(CC)CCC(c1ccc(N(C)C)cc1)c1c(OC)cc(OC)c2c(-c3ccccc3)cc(=O)oc12 (centres undefined)	ARNT TACC3 PPI 38.6 (no result: Rce1 inhib, AI-2 QS modul)
CCCCN(CCCC)CCCNC(=O)C1CC(c2cc(C(F)(F)F)cc(C(F)(F)F)c2)=NO1 (centres undefined)	none
COc1ccc(CNC(=O)C(c2ccco2)N(C(=O)CNS(=O)(=O)c2ccccc2)c2ccccc2C)cc1 (centres undefined)	CAL PDZ FP-1 91.8
Cc1nnc(NC(=O)CSc2nnc(CNC(=O)C34CC5CC(CC(C5)C3)C4)n2C2CCCCC2)s1	none
O=c1oc2cc(Br)ccc2n1CSC1=NCCS1	none (no result: Rce1 inhib, AI-2 QS modul)
Cc1n[nH]c(=S)n(/N=C/c2cccs2)c1=O	none (no result: CAL PDZ FP-1)
CN/C=C1\C(=O)C(C)(C)Oc2ccc3ccc(=O)oc3c21	none
Cc1oc2c(CN3CCCCC3)c(O)ccc2c(=O)c1-c1ccc(Br)cc1	none
Oc1cccc(NC(=S)N=Nc2c(O)[nH]c3ccccc23)c1	ARNT TACC3 PPI 54.1
CC1COc2c(N3CCN(C)CC3)c(F)cc3c(=O)c(C(=O)O)cn1c23 (centres undefined)	Rce1 inhib active
CC(=O)Nc1ccc(-c2cc(NC(C)=O)n(-c3ccccc3)n2)cc1	CAL PDZ FP-1 75.4
Cc1ccc2nc(-c3ccc(NC(=S)NCCC(C)C)cc3)sc2c1	CAL PDZ FP-1 active
CC1CCN(C(C)C(=O)Nc2cc(S(=O)(=O)N3CCCCC3)ccc2Cl)CC1 (centres undefined)	none (no result: Rce1 inhib, AI-2 QS modul)
CC1(C)CC(=O)C(CC(=O)NC2CCCc3ccccc32)C(=O)C1 (centres undefined)	CAL PDZ FP-1 106.3
N=C1SC(CC(=O)Nc2ccc([N+](=O)[O-])cc2)C(=O)N1c1ccccc1 (centres undefined)	none (no result: CAL PDZ FP-1)
Cc1oc2c(CN3CCCC3)c(O)ccc2c(=O)c1-c1ccc(Br)cc1	Rce1 inhib active
CCCCNC(=O)Nc1ccccc1CC	CAL PDZ FP-1 69
COc1cc(CNCc2ccccn2)ccc1OCC(=O)NC(C)(C)C	ARNT TACC3 PPI 82
COC(=O)N/N=C/c1ccc(-c2ccc(Cl)cc2Cl)o1	none (no result: CAL PDZ FP-1)
COc1cc(N)c2ncccc2c1OC	none (no result: Rce1 inhib, AI-2 QS modul)
CC(C)C(=O)NC(c1ccccc1)c1cc([N+](=O)[O-])c2cccnc2c1O (centres undefined)	none
Cc1cccc(/C=N/n2c(-c3ccccn3)n[nH]c2=S)c1	none (no result: CAL PDZ FP-1, ARNT TACC3 PPI, CAL PDZ FP-2)
O=C(O)c1ccc(N/N=C/c2ccc(-c3cccc(Cl)c3)o2)cc1	AI-2 QS modul -93.5
CC(=O)Nc1nc2cc3c(cc2s1)OCCO3	none
CCc1nnc(NC(=O)c2ccc(S(=O)(=O)N(CCOC)CCOC)cc2)s1	none (no result: CAL PDZ FP-1)
COc1ccc(Br)cc1CN(C)C(=O)Cc1ccc(S(=O)(=O)N2CCOCC2)s1	none
C[C@H]1CN([C@@H](C)CO)S(=O)(=O)c2ccc(C3=CCCC3)cc2O[C@H]1CN(C)Cc1cncnc1	none (no result: CAL PDZ FP-1, Rce1 inhib, CAL PDZ FP-2, AI-2 QS modul)
